# PAFAH1B3 FP inh = PAFAH1B3 (human) inhibition; AID 492972; Q15102; recombinant PAFAH1B3, FP-rhodamine probe, fluorescence polarization; hit rate 0.28% among 340,000; inhibition, % at 3.39 µM;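 active = inhibition above the screen-wide average of all tested compounds plus 3 SD, cut at about 25% in these data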
# Target sequence (Q15102 whole entry, looked up): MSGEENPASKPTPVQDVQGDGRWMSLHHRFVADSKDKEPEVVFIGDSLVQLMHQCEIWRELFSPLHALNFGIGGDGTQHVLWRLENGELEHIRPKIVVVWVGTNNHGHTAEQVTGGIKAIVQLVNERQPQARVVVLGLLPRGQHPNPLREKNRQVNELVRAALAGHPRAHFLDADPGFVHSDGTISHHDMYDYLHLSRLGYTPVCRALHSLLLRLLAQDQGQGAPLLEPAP
# RBBP9 inh = blocks human serine hydrolase RBBP9. inhibition, % at 7.94 µM. O75884. recombinant RBBP9, FP-Rh probe fluorescence polarization. hit rate 0.2% among 220,000;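 active = inhibition above the campaign mean of all tested compounds plus 3 SD, cut at about 14% in these data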
#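 System: RBBP9 protein | Quantity: 2.5 µM RBBP9 dispensing solution, before mixing | Reagent: FP-Rh probe, 375 nM dispensing solution | Timing: Enzyme-compound preincubation 30 min, then probe labeling 45 min, 25 °C | Measured by: Fluorescence polarization | Read-out: % inhibition | Replication: One well per compound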
# PAFAH1B2 inh = blocks human PAF acetylhydrolase 1b catalytic subunit 2. P68402. recombinant PAFAH1B2, FP-rhodamine activity probe, fluorescence polarization. inhibition, % at 3.39 µM. hit rate 1.2% among 340,000. AID 492953;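 active = inhibition above the mean of all tested compounds plus 3 SD, cut at about 24% in these data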
# Target sequence (P68402 whole entry, looked up): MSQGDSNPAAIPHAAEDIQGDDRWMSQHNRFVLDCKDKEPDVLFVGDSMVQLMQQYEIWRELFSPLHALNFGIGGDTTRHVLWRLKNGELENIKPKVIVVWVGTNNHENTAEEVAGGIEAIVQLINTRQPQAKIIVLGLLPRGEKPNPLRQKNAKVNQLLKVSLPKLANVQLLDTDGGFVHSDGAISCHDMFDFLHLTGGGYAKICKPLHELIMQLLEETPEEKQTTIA
# PAFAH2 inh = inhibitors of human PAFAH2. Q99487. recombinant PAFAH2, FP-rhodamine activity probe, fluorescence polarization. inhibition, % at 3.39 µM. hit rate 0.99% among 340,000;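 active = inhibition above the mean over all tested compounds plus 3 SD, cut at about 30% in these data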;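 note: inhibitors block probe labeling of enzyme so polarization drops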
# pPAFAH FP inh = inhibitors of human plasma PAF acetylhydrolase (pPAFAH); AID 463082; inhibition, % at 3.39 µM; hit rate 1.5% among 330,000; recombinant pPAFAH, FP-rhodamine probe fluorescence polarization; Q13093;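 active = inhibition above the mean inhibition across the screen plus 3 SD, cut at about 25% in these data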;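 note: inhibitors block binding of the rhodamine activity-based probe so polarization drops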
# Hits are given with their value; - = inactive; . = not tested or not shown. Sampled rows, rich in hits. Any-hit rate of the full collection: about 2.7%.
SMILES,PAFAH1B3 FP inh,RBBP9 inh,PAFAH1B2 inh,PAFAH2 inh,pPAFAH FP inh
C=CCNC(=O)CSc1ccc(Cl)cc1,-,-,28.7,-,-
CSCCC(NC(=O)c1ccco1)C(=O)N1CCN(C(c2ccccc2)c2ccccc2)CC1 (stereo unspecified),-,.,-,-,.
Cc1cc(C(=O)N/N=C2\CCCC(=O)C2)c(C)n1-c1ccccc1,-,-,-,-,28
CCCCCCCCCS(=O)(=O)N/N=C/c1cccc([N+](=O)[O-])c1,-,-,28,-,-
COc1ccc(OC)c(/C=C2\SC(=S)N(NS(=O)(=O)c3ccc(C)cc3)C2=O)c1,-,.,-,-,26
COC(=O)C(CC(C)C)NC(=O)CSc1nc(-c2ccccc2)c(C#N)c(=O)[nH]1 (stereo unspecified),-,-,-,-,-
O=C(CSc1ccc(-c2ccco2)nn1)c1ccccc1,-,-,-,-,34
CC1(C)NC(=O)N(CCCCOc2ccc(Br)cc2Cl)C1=O,-,-,24.2,-,-
CCCOc1ccc(C(CC(=O)O)NC(=O)Cc2ccccc2)cc1 (stereo unspecified),-,.,-,-,-
COc1cc(OC)cc(C(=O)N[C@H](C(=O)Nc2c(C)n(C)n(-c3ccccc3)c2=O)C(C)C)c1,-,.,-,-,-
O=C1CCCC(O)=C1N=Nc1ccc(C(=O)O)cc1,50,-,39,52,31
O=C(Nc1ccc(N2CCOCC2)cc1)c1ccc(Cl)c(S(=O)(=O)N2CCCC2)c1,-,.,-,-,-
COc1ccc(NC(=O)COC(=O)CC2CCCC2)cc1Cl,-,.,-,43,27
CCC(C)C(=O)Nc1nc(C)c(-c2csc(Nc3cc(OC)ccc3OC)n2)s1 (stereo unspecified),-,-,-,-,32
Cn1c(=O)oc2cc(S(=O)(=O)Nc3ccc(F)cc3)ccc21,-,.,-,-,26
Cc1ccc(Cc2cnc(NC(=O)C3CCCO3)s2)cc1 (stereo unspecified),-,-,28.3,-,-
Cc1ccc(/C=C2\S/C(=N/S(=O)(=O)c3cccs3)NC2=O)cc1,-,-,-,-,-
COc1ccc(-c2ccc(S(=O)(=O)N3CCCC3)cc2)cc1,-,-,-,-,26
CCSC1=NC2(CCCCC2)Nc2sc3c(c21)CCCC3,-,-,-,-,-
O=C(O)CN1C(=O)/C(=C\c2cccc(OCc3ccc(Cl)cc3)c2)SC1=S,-,.,62,-,-
CC1(OC(=O)c2ccc(Cl)nc2)C(=O)C=C2C=C3CCCN3C=C2C1=O (stereo unspecified),-,.,-,-,-
Cc1cccc(NC(=O)C2CCN(S(=O)(=O)c3ccc(Cl)cc3)CC2)n1,-,.,29,-,-
CCOC(=O)N1CCN(S(=O)(=O)c2ccc(C(=O)NNc3nc4c(C)cc(C)cc4s3)cc2)CC1,.,-,.,.,32
N#C/C(=C\c1ccc2c(c1)OCCO2)C(=O)Nc1ccc(C(=O)O)cc1,-,.,-,-,-
CCOc1cccc(CNc2ccc(O)cc2)c1OCc1ccccc1Cl,-,-,-,-,32
SMILES,PAFAH1B3 FP inh,RBBP9 inh,PAFAH1B2 inh,PAFAH2 inh,pPAFAH FP inh
CCOC(=O)c1nn(C)c(=S)n(C)c1=O,-,.,-,-,.
Cc1ccccc1NS(=O)(=O)c1ccc(C(=O)NCC(c2ccco2)N2CCCCC2)cc1 (stereo unspecified),-,.,-,-,34
CC1(OC(=O)c2ccc(Cl)nc2)C(=O)C=C2C=C(c3ccsc3)OC=C2C1=O (stereo unspecified),.,.,.,.,47
O=[N+]([O-])c1cc(S(=O)(=O)N2CCCC2)ccc1NN=C1CCCCC1,-,-,-,-,-
Cc1ccsc1C(=O)OCC(=O)N1C(C)CCCC1C (stereo unspecified),-,.,-,-,-
CCCc1cc2c(cc1NC(=O)c1ccc(C)cc1)OCO2,-,-,-,-,-
CCCCC(=O)NC(c1ccco1)c1cc(Cl)c2cccnc2c1O (stereo unspecified),-,-,-,-,29.3
COCCCN(Cc1ccco1)C(=O)c1cc2c(s1)-c1ccc(Cl)cc1S(=O)(=O)C2,-,.,-,-,-
CCC(=O)c1cccc(-c2ccccc2)c1CC,-,.,-,-,.
CCCCC1=CC2=CC(=O)C(C)(OC(=O)c3cnc4ccccc4n3)C(=O)C2=CO1 (stereo unspecified),.,.,.,.,57.0
Cc1ccc(Cn2nc(C)c(C(=O)NCC(c3cccs3)N3CCOCC3)c2Cl)cc1 (stereo unspecified),-,.,-,-,-
CCOC(=O)N1CCN(S(=O)(=O)c2ccc(C(=O)NNc3nc4cc(C)cc(C)c4s3)cc2)CC1,-,-,-,-,28
COc1ccc(NS(=O)(=O)c2cccc(C(=O)OCC(=O)N3CCN(c4ccc(OC)cc4)CC3)c2)cc1,-,.,-,-,28
COc1ccc(NS(=O)(=O)c2ccc(NC(=O)C(CCSC)NC(N)=O)cc2)cc1 (stereo unspecified),-,-,-,-,31
CC(C)[C@H](NC(=O)c1ccc(Cl)cc1)C(=O)OCC(=O)N1CCN(c2ccccc2)CC1,-,.,-,-,-
CCOc1cc(/C=N/N=C2/NC(=O)C(CC(=O)O)S2)ccc1OCc1ccc(Cl)cc1Cl (stereo unspecified),-,-,-,-,26
O=C(CCNC(=O)c1ccccc1Cl)Nc1nccs1,-,-,-,-,-
CC(=O)C1CCC2C3CC=C4N(C)C(=O)CCC4(C)C3CCC12C (stereo unspecified),-,.,-,-,.
CCCCC(=O)Nc1nc(C)c(-c2csc(Nc3cc(OC)ccc3OC)n2)s1,-,-,-,-,-
CN(C)/C=C/C(=O)c1cc(N2CCOCC2)ccc1[N+](=O)[O-],-,-,-,-,-
O=C(CSc1nc2ccccc2c(=O)n1-c1ccccc1Cl)Nc1cccc(S(=O)(=O)N2CCOCC2)c1,-,-,-,-,-
Cc1ccc(NS(=O)(=O)c2ccc(/C=C/C(=O)O)cc2)cc1Cl,-,-,-,-,29
Nc1nc(NC(=O)C(Cl)(Cl)Cl)nn1-c1ccccc1,-,-,-,-,-
Cc1ccc(N2CSC3=C(C#N)C(c4cccs4)CC(=O)N3C2)cc1 (stereo unspecified),-,-,-,-,24.7
O=C(CN1C(=O)C(=O)c2ccccc21)NCCc1ccccc1,-,-,-,-,-
COc1cc(/C=N/NS(=O)(=O)c2ccc(C)c([N+](=O)[O-])c2)cc([N+](=O)[O-])c1O,-,.,-,-,-
COc1ccc(NS(=O)(=O)c2cccc(C(=O)OCC(=O)c3c(N)n(C)c(=O)n(C)c3=O)c2)cc1,-,.,-,-,29
O=C(/C=C/c1ccccc1)NCCc1c[nH]c2ccccc12,-,.,-,-,-

# Source: PubChem BioAssay (The Scripps Research Institute Molecular Screening Center)
